Results taken from ChEMBL document CHEMBL1127616, “Synthesis, structural characterization, and antitumor properties of a novel class of large-ring platinum(II) chelate complexes incorporating the cis-1,4-diaminocyclohexane ligand in a unique locked boat conformation” (J Med Chem, 1994).

Assays:
L1210 [1] = test: Tested for the ratio of treated and control against solid tumor murine L1210 leukemia 2.5 mg/kg per injection in experiment 2; T/C; type: functional, organism-based; settings: Mus musculus
In short: (§1)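 Murine leukemia life span assay in CD2F1 (Balb/c × DBA/2F1) mice, 18–22 g, randomized, with IP tumor cell inoculation on day 0. Depending on the model, the inoculum was 1 × 10^4 cells with IP dosing on days 3, 7 and 11, or 1 × 10^6 cells with IP dosing on days 1, 5 and 9. Drug was given in 0.9% saline, mg/kg per injection, by average cage weight. Read-outs were median day of death and %T/C. Mice alive 60 days after treatment counted as cured and were excluded.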

L1210 [2] = test: Tested for in vitro growth inhibition against murine leukemia cell L1210PtR4; type: functional, cell-based; settings: Mus musculus
P388 [3] = test: Tested for in vitro growth inhibition against murine leukemia cell P388Pt4; type: functional, cell-based; settings: Mus musculus
L1210 [4] = test: Tested for in vivo weight change against murine L1210 leukemia at the dose of 3.0 mg/kg per injection in experiment 1; type: functional, organism-based; settings: Mus musculus
In short: (§2)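 Leukemia life-span assays used CD2F1 (Balb/c × DBA/2F1) mice weighing 18–22 g. Cells were inoculated IP on day 0, and compounds in 0.9% saline were given IP, dosed by average cage weight. Weight change is the difference in mean group weight between the last and first treatment days.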

Mus musculus [5] = test: Tested for median life span against solid tumor P388 Pt-resistant leukemia at 3.7 mg/kg per injection; type: functional, organism-based; in short: as §1
L1210 [6] = test: Tested for the ratio of number of survivors / total number after 60 days at the dose of 1.6 mg/kg per injection against murine leukemia L1210 experiment 2; type: functional, organism-based; settings: Mus musculus
In short: (§3)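 CD2F1 (Balb/c × DBA/2F1) mice, 18–22 g, randomized and inoculated IP with counted leukemia cells on day 0, then re-randomized. Three IP treatments, dissolved in 0.9% saline and dosed on average cage weight, with dose in mg/kg per injection across a full toxic-to-ineffective range. Median life span and %T/C were recorded. Survivors at 60 days were counted as cured and excluded from %T/C.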

Mus musculus [7] = test: Tested for in vivo weight change against murine P388 leukemia at the dose of 2.3 mg/kg per injection in experiment 2; type: functional, organism-based; in short: as §2
L1210 [8] = test: Tested for in vitro growth inhibition against murine leukemia cell L1210DDP5; type: functional, cell-based; settings: Mus musculus
L1210 [9] = test: Tested for in vitro growth inhibition against murine leukemia cell L1210S; type: functional, cell-based; settings: Mus musculus
L1210 [10] = test: Tested for in vitro growth inhibition against murine leukemia cell L1210DACH; type: functional, cell-based; settings: Mus musculus
L1210 [11] = test: Tested for the ratio of number of survivors / total number after 60 days at the dose of 1.6 mg/kg per injection against murine L1210 Pt-resistant leukemia in experiment 2; type: functional, organism-based; settings: Mus musculus; in short: as §3
Mus musculus [12] = test: Tested for median life span against solid tumor P388 leukemia at 3.7 mg/kg per injection in experiment 2; type: functional, organism-based; in short: as §1
Mus musculus [13] = test: Tested for the ratio of treated and control against solid tumor murine P388 leukemia 2.3 mg/kg per injection in experiment 2; T/C; type: functional, organism-based; in short: as §1
L1210 [14] = test: Tested for the ratio of treated and control against solid tumor murine L1210 Pt-resistant leukemia 1.5 mg/kg per injection in experiment 1; T/C; type: functional, organism-based; settings: Mus musculus; in short: as §1
Mus musculus [15] = test: Tested for the ratio of number of survivors / total number after 60 days at the dose of 2.3 mg/kg per injection against murine P388 Pt-resistant leukemia; type: functional, organism-based; in short: as §3
Mus musculus [16] = test: Tested for the ratio of number of survivors / total number after 60 days at the dose of 2.3 mg/kg per injection against murine leukemia P388 experiment 2; type: functional, organism-based; in short: as §3
L1210 [17] = test: Tested for the ratio of number of survivors / total number after 60 days at the dose of 1.5 mg/kg per injection against murine L1210 Pt-resistant leukemia in experiment 1; type: functional, organism-based; settings: Mus musculus; in short: as §3
Mus musculus [18] = test: Tested for the ratio of treated and control against solid tumor murine P388 leukemia 3.7 mg/kg per injection in experiment 2; T/C; type: functional, organism-based; in short: as §1
P388 [19] = test: Tested for in vitro growth inhibition against murine leukemia cell P388S; type: functional, cell-based; settings: Mus musculus
L1210 [20] = test: Tested for the ratio of treated and control against solid tumor murine L1210 leukemia 10 mg/kg per injection in experiment 2; T/C; type: functional, organism-based; settings: Mus musculus; in short: as §1
Mus musculus [21] = test: Tested for median life span against solid tumor P388 leukemia at 5.0 mg/kg per injection; T/C; type: functional, organism-based; in short: as §1
Mus musculus [22] = test: Tested for the ratio of treated and control against solid tumor murine P388 Pt-resistant leukemia 10 mg/kg per injection; T/C; type: functional, organism-based; in short: as §1
L1210 [23] = test: Tested for median life span against solid tumor L1210 leukemia at 4.0 mg/kg per injection in experiment 1; type: functional, organism-based; settings: Mus musculus
In short: (§4)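 CD2F1 mice weighing 18–22 g were inoculated IP with leukemia cells on day 0. Compounds in 0.9% saline were given IP in three injections, dosed by average cage weight, over a dose range from toxic to ineffective. Median life span was recorded, with cause of death assessed at necropsy and 60-day survivors counted as cured.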

L1210 [24] = test: Tested for the ratio of number of survivors / total number after 60 days at the dose of 10 mg/kg per injection against murine leukemia L1210 experiment 2; type: functional, organism-based; settings: Mus musculus; in short: as §3
L1210 [25] = test: Tested for the ratio of treated and control against solid tumor murine L1210 Pt-resistant leukemia 5.0 mg/kg per injection in experiment 2; T/C; type: functional, organism-based; settings: Mus musculus; in short: as §1
L1210 [26] = test: Tested for median life span against solid tumor L1210 Pt-resistant leukemia at 5.0 mg/kg per injection in experiment 2; type: functional, organism-based; settings: Mus musculus; in short: as §4
Mus musculus [27] = test: Tested for median life span against solid tumor P388 leukemia at 10 mg/kg per injection; type: functional, organism-based; in short: as §1
L1210 [28] = test: Tested for the ratio of number of survivors / total number after 60 days at the dose of 5.0 mg/kg per injection against murine L1210 Pt-resistant leukemia in experiment 2; type: functional, organism-based; settings: Mus musculus; in short: as §3
[29] = tested on: M5076 sarcoma (Mus musculus); test: Tested for the ratio of treated and control tumor to reach 750 mg against murine solid tumor M5076 sarcoma 4.0 mg/kg per injection
L1210 [30] = test: Tested for the ratio of number of survivors / total number after 60 days at the dose of 4.0 mg/kg per injection against murine leukemia L1210 experiment 1; type: functional, organism-based; settings: Mus musculus; in short: as §3
L1210 [31] = test: Tested for the ratio of number of survivors / total number after 60 days at the dose of 10 mg/kg per injection against murine L1210 Pt-resistant leukemia in experiment 2; type: functional, organism-based; settings: Mus musculus; in short: as §3
Mus musculus [32] = test: Tested for in vivo weight change against murine P388 Pt-resistant leukemia at the dose of 5.0 mg/kg per injection; type: functional, organism-based; in short: as §2
Mus musculus [33] = test: Tested for net cell kill tumor burden reduction during therapy at the dose 9.0 mg/kg in B16 melanoma; type: functional, organism-based; parameters: dose 9 mg/kg
In short: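 Solid tumor growth delay assay; B16 melanoma and M5076 sarcoma were run in B6C3F1 (C57BL/6 × C3HF1) mice of 18–22 g. Tumor fragments were implanted SC on day 0, then drug in 0.9% saline was given IP on days 1, 5, 9 or days 3, 7, 11, mg/kg per injection. T − C is the difference in days for treated and control tumors to reach 750 mg. Net log cell kill is tumor burden reduction during therapy. Cured mice were excluded.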

Mus musculus [34] = test: Tested for in vivo weight change against murine P388 Pt-resistant leukemia at the dose of 10 mg/kg per injection; type: functional, organism-based; in short: as §2
L1210 [35] = test: Tested for in vivo weight change against murine L1210 Pt-resistant leukemia at the dose of 10 mg/kg per injection in experiment 2; type: functional, organism-based; settings: Mus musculus; in short: as §2
L1210 [36] = test: Tested for the ratio of treated and control against solid tumor murine L1210 leukemia 6.0 mg/kg per injection in experiment 1; T/C; type: functional, organism-based; settings: Mus musculus; in short: as §1

[Pt(cis-1,4-dach)CL2] showed a Ratio (L1210 [1]) of 242%, an ID50 (L1210 [2]) of 1.21 µg/mL and an ID50 (P388 [3]) of 1.43 µg/mL. It also gave a Weight change (L1210 [4]) of -4.8 g, an MLS (Mus musculus [5]) of 25.8 days and a 60-day survivors (L1210 [6]) of 0. It also gave a Weight change (Mus musculus [7]) of -2.2 g, an ID50 (L1210 [8]) of 0.663 µg/mL and an ID50 (L1210 [9]) of 0.248 µg/mL. The ID50 (L1210 [10]) was 1.08 µg/mL, the 60-day survivors (L1210 [11]) was 1 and the MLS (Mus musculus [12]) was 26 days. The T/C (Mus musculus [13]) was 225%, the Ratio (L1210 [14]) was 154% and the 60-day survivors (Mus musculus [15]) was 0. The 60-day survivors (Mus musculus [16]) was 0, the 60-day survivors (L1210 [17]) was 0 and the T/C (Mus musculus [18]) was 234%. For the same substance, the ID50 (P388 [19]) was 0.047 µg/mL.
Substance CISPLATIN has a Ratio (L1210 [20]) of 199%, a T/C (Mus musculus [21]) of 261% and a T/C (Mus musculus [22]) of 123%. It also gave an MLS (L1210 [23]) of 19.5 days, a Survivors (L1210 [24]) of 1 and a Ratio (L1210 [25]) of 107%. It also gave an MLS (L1210 [26]) of 11 days, an MLS (Mus musculus [27]) of 9.5 days and a Survivors (L1210 [28]) of 0. It also gave an ID50 (L1210 [2]) of 7.84 µg/mL, an ID50 (P388 [3]) of 10 µg/mL and a T-C [29] of 15.9 days. It also gave a Survivors (L1210 [30]) of 1, a Survivors (L1210 [31]) of 0 and a Weight change (Mus musculus [32]) of 1 g. It also gave a Log net cell kill (Mus musculus [33]) of -0.4, an ID50 (L1210 [8]) of 4.11 µg/mL and a Weight change (Mus musculus [34]) of -5.9 g. It also gave an ID50 (L1210 [9]) of 0.375 µg/mL, an ID50 (L1210 [10]) of 0.52 µg/mL and a Weight change (L1210 [35]) of -4.8 g. The Ratio (L1210 [36]) was 175% and the ID50 (P388 [19]) was 0.128 µg/mL.
